Compound activity as filed in PubChem BioAssay.
Hits are enriched below; roughly 1% of the tested compounds scored in any of these assays.
XiGFP reactiv = reactivates the inactive X chromosome in mouse fibroblasts. activation, % at 7.58 µM. AID 743238. XiGFP mouse fibroblasts, % GFP-positive cells imaging, 3 d; cells co-treated with 5-aza-dC sensitizer; scaled so ellipticine positive control = 100%. 360,000 tested, 0.055% active;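 active means mean normalized replicate activation at least 10% and every replicate at or above 10%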;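 further: 0% = median of on-plate neutral control wells and 100% = ellipticine 6 µM median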
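System: 68-5-11 XiGFP fibroblast line | Buffer or medium: DMEM containing 5-aza-dC | Compound: Single point | Times: Compounds 3 days, fix/stain 15 min at room temperature | Benchmarks: Positive control ellipticine, 6 µM final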
CaV13 ICDI inh = Disruptors of the CACNA1D IQ motif to Ca2+-dependent inactivation inhibitor domain association, primary screening, Förster resonance energy transfer in intact living … | HEK cells, CFP/YFP FRET ICDI-IQ, plate reader, 10 min; percent FRET-ratio fall versus neutral wells | inhibition, % at 12.3 µM | AID 743397 | 340,000 tested, 0.098% active;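 active means mean replicate inhibition of at least 30% and at least 1% of replicates passing that level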;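 further: 0% = median of the neutral control wells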
FXN GAA850 act = activators of GAA850 frataxin (FXN) promoter; HEK293 lucGAA850 FXN promoter luciferase reporter, 24 h; percent of 10 µM SAHA response; activation, % at 6 µM; 360,000 tested, 0.56% active; AID 540364;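 active means activation above the average of all compounds screened plus 3 SD, cutoff fixed separately per campaign, cut at about 7.5% in these data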;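 further: 0% = DMSO wells and 100% = 10 µM SAHA wells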
GSIS activator = primary screen for activators of insulin secretion dependent on glucose, INS-1E cells, GLuc reporter luminescence | INS-1E GLuc reporter insulin secretion, 2-3 h | activation, % at 16.6 µM | 370,000 tested, 0.61% active;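 active means lowest replicate activation of at least 40%, so every replicate reaches that level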;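 further: 0% = median of neutral control wells and 100% = median of IBMX positive control wells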
An asterisk follows results filed as active; nt = no result shown.

SMILES	XiGFP reactiv	CaV13 ICDI inh	FXN GAA850 act	GSIS activator
O=C(NCC[C@@H]1CC[C@@H](NS(=O)(=O)c2ccc(Oc3ccccc3)cc2)[C@@H](CO)O1)C1CC1	0	nt	nt	7
C[C@H](CO)N1C[C@H](C)[C@@H](CN(C)Cc2cncnc2)Oc2ncc(C#Cc3ccccn3)cc2C1=O	0	nt	nt	1
COc1ccc(NC(=O)N2CC(=O)N3[C@@H](CO)[C@H](c4ccc(C5=CCCC5)cc4)[C@@H]3C2)cc1	0	nt	nt	-1
COC(=O)CN1C(c2ccc(OC)cc2)=Nc2ccc(Cl)cc2C1c1ccccc1 (configuration not stated)	0	-5	4	5
O=C1NCCN1Cc1ccc(F)cc1	nt	-4	2	-9
Cc1ccc(S(=O)(=O)C2CS(=O)(=O)CC2O)cc1 (configuration not stated)	nt	nt	4	nt
Nc1nc(N)nc(-c2ccc(Cl)cc2)n1	nt	-5	3	47*
Cc1c(C(=O)NCc2cccc([N+](=O)[O-])c2)sc(=O)n1Cc1cccc(F)c1	0	63*	0	-9
CCCC(=O)N1CC2(C1)CN(C(=O)C1CCOCC1)[C@H](CO)c1[nH]c3cc(OC)ccc3c12	0	nt	nt	28
CCCCSc1nc2[nH]ncc2c(=O)[nH]1	0	-3	2	69*
CC1CCN(c2ccccc2NC(=O)c2cc([N+](=O)[O-])ccc2N2CCOCC2)CC1	0	-5	12*	3
COc1ccc(/C=N/NC(=O)c2ccc(COc3ccccc3Cl)o2)cc1	nt	nt	2	3
O=C(CCl)c1cc2c3c(c1)CC(=O)N3CCC2	0	-20	8.6*	4
NC(=O)c1ccsc1NC(=O)COC(=O)CNC(=O)c1ccc(Cl)cc1	0	-6	0	50*
C/C=C/Cn1c(N(C)Cc2ccccc2)nc2c1c(=O)[nH]c(=O)n2C	0	-5	3	47*
N#C/C(=C/c1ccc(N2CCOCC2)o1)c1ccc(Br)cc1	nt	nt	16*	nt
COc1ccc(Nc2ncnc3sccc23)c(OC)c1	0	-7	3	3
O=C1C=CC(=O)N1CCNc1ncc(C(F)(F)F)cc1Cl	0	-6	-4	147*
CCCCc1c(-c2ccccc2OC)ncn1C(C)c1ccccc1 (configuration not stated)	0	-7	nt	92*
O=[N+]([O-])c1ccc2nc(NCCCO)nc(-c3ccccc3)c2c1	0	-5	3	22
Cc1cc(=O)[nH]c(SCc2cn3ccccc3n2)n1	0	-6	2	73*
Cc1ccc(NC(=O)CN(C(=O)N2CCN(C)CC2)S(=O)(=O)c2ccc(C)cc2)cc1	0	nt	-1	45*
COc1ccc2c3c([nH]c2c1)[C@H](CO)N(C(=O)Cc1ccccc1)CC31CN(C(=O)Cc2ccccc2)C1	0	nt	nt	-25
Nc1ncnc(Nc2ccc(F)cc2)n1	0	-3	1	6
Cc1cc(=O)[nH]c(SCC(=O)c2ccccc2)c1C#N	nt	-5	2	43*
SMILES	XiGFP reactiv	CaV13 ICDI inh	FXN GAA850 act	GSIS activator
COc1cc(NC(=O)CN2CCC(Cc3ccccc3)CC2)c(C)cc1[N+](=O)[O-]	0	-6	4	58*
NC(=O)N/N=C/c1ccc(-c2ccc([N+](=O)[O-])cc2)o1	0	-47	6	1
O=C(Nc1cccc(F)c1)N1C[C@H]2[C@@H](c3ccccc31)[C@H](CO)N2C(=O)c1ccccn1	0	nt	nt	-6
COc1cc2c3nnc(-c4ccccc4)c-3cn(Cc3ccccc3F)c2cc1OC	97*	-9	nt	98*
N/C(=N\OC(=O)c1ccccc1Br)c1cccc([N+](=O)[O-])c1	0	-20	5	41*
O=C(CC1CC1)N1CC(=O)N2[C@H](C1)[C@@H](c1ccc(C#Cc3ccccc3)cc1)[C@@H]2CO	0	nt	nt	3
CCOc1ccc(CCNS(=O)(=O)c2c(C)nc3scc(C)n3c2=O)cc1OCC	0	-8	3	52*
COc1cccc(/C=C/c2ccc3cccc(O)c3n2)c1OC	1	-5	5	6
COc1ccc(-c2nc(N)ncc2-c2ccc(OC)c(OC)c2)c(O)c1	0	-4	6	49*
O=C(Oc1ccc2c(c1)OCO2)c1cc2c(s1)CCC2	nt	-5	0	46*
